{"data": "Measurements gathered from unrelated publications", "PCNA": "Proliferating cell nuclear antigen (PCNA, Homo sapiens, UniProt P12004)", "Ntsr1": "Neurotensin receptor type 1 (Ntsr1, Rattus norvegicus, UniProt P20789)", "MMP2": "72 kDa type IV collagenase (MMP2, Homo sapiens, UniProt P08253)", "F10 trypsin-like site": "Coagulation factor X, trypsin-like site (F10, Homo sapiens, UniProt P00742)", "ADRB2": "Beta-2 adrenergic receptor (ADRB2, Homo sapiens, UniProt P07550)", "note": "Protocols differ between the studies behind these lines."}
{"SMILES": "CC[C@H](C)[C@H](NC(=O)[C@H](CCCCN)NC(=O)[C@H](CO)NC(=O)[C@H](CC(=O)O)NC(=O)[C@H](CCCCN)NC(=O)[C@H](CCCCN)NC(=O)CNC(=O)[C@H](Cc1c[nH]cn1)NC(=O)[C@@H](N)CCC(N)=O)C(=O)N[C@H](C(=O)N[C@@H](C)C(=O)N[C@@H](Cc1c[nH]cn1)C(=O)N[C@@H](Cc1ccccc1)C(=O)N[C@@H](CCSC)C(=O)N[C@@H](CCCNC(=N)N)C(=O)N[C@@H](CC(C)C)C(=O)N1CCC[C@H]1C(=O)N[C@@H](CCCCN)C(=O)N[C@@H](C)C(=O)O)[C@@H](C)O", "target": "PCNA", "test": "binding, ITC", "setting": "pH 7.4", "quantity": "Kd", "result": "8.67 µM"}
{"SMILES": "COc1cccc(OC)c1-c1cc(C(=O)NC2(C(=O)O)CCCCC2)nn1-c1ccc(F)cc1", "target": "Ntsr1", "test": "calcium signal, antagonist, fluorescence", "quantity": "Kb", "result": "> 10 µM"}
{"SMILES": "CC#CCOc1ccc(S(=O)(=O)CC2CS2)cc1 (racemic)", "target": "MMP2", "test": "enzyme activity, inhibitor, fluorescence", "quantity": "IC50", "result": "26 µM"}
{"SMILES": "O=C(CCCCCCNC(=O)c1cnc(N(c2ccccc2)c2ccccc2)nc1)NO", "target": "Polyamine deacetylase HDAC10 (HDAC10, Homo sapiens, UniProt Q969S8)", "test": "enzyme activity, inhibitor, fluorescence", "quantity": "IC50", "result": "0.466 µM"}
{"SMILES": "CN1[C@@H]2C[C@@H](OC(=O)[C@H](CO)c3ccccc3)C[C@H]1[C@@H]1O[C@@H]12", "target": "Ileal sodium/bile acid cotransporter (SLC10A2, Homo sapiens, UniProt Q12908)", "test": "transporter uptake, inhibitor", "quantity": "Ki", "result": "6450 µM"}
{"SMILES": "CC(C)(C)[C@H](NC(=O)[C@H](CCCNC(=N)N)NC(=O)Cc1ccc(CN)cc1)C(=O)N[C@@H](CCONC(=N)N)C(=O)NCc1ccc(C(=N)N)cc1", "target": "F10 trypsin-like site", "test": "enzyme activity, inhibitor", "setting": "pH 8", "quantity": "Ki", "result": "28 µM"}
{"SMILES": "NCC(O)c1ccc(O)cc1 (stereo not shown)", "target": "ADRB2", "test": "ligand displacement, radioligand", "setting": "cell membranes", "quantity": "IC50", "result": "73.7 µM"}
{"SMILES": "NCC(O)c1ccc(O)c(O)c1F (stereo not shown)", "target": "ADRB2", "test": "ligand displacement, radioligand", "setting": "cell membranes", "quantity": "Ki", "result": "16 µM"}
{"SMILES": "CC[C@H](C)[C@H](NC(=O)[C@H](CCCCN)NC(=O)[C@H](CO)NC(=O)[C@H](C)NC(=O)[C@H](CCCCN)NC(=O)[C@H](CCCCN)NC(=O)CNC(=O)[C@H](Cc1c[nH]cn1)NC(=O)[C@@H](N)CCC(N)=O)C(=O)N[C@H](C(=O)N[C@@H](CC(=O)O)C(=O)N[C@@H](Cc1c[nH]cn1)C(=O)N[C@@H](Cc1ccccc1)C(=O)N[C@@H](CCSC)C(=O)N[C@@H](CCCNC(=N)N)C(=O)N[C@@H](CC(C)C)C(=O)N1CCC[C@H]1C(=O)N[C@@H](CCCCN)C(=O)N[C@@H](C)C(=O)O)[C@@H](C)O", "target": "PCNA", "test": "binding, ITC", "setting": "pH 7.4", "quantity": "Kd", "result": "2.45 µM"}
{"SMILES": "CC(C)(C)[C@H](NC(=O)[C@H](CCCNC(=N)N)NC(=O)Cc1ccc(CNC(=N)N)cc1)C(=O)N[C@@H](CCCNC(=N)N)C(=O)NCc1ccc(C(=N)N)cc1", "target": "F10 trypsin-like site", "test": "enzyme activity, inhibitor", "setting": "pH 8", "quantity": "Ki", "result": "7.1 µM"}
{"SMILES": "CC(C)C[C@H](NC(=O)[C@H](Cc1ccccc1)NC(=O)c1cnccn1)B(O)O", "target": "Coagulation factor X (F10, Homo sapiens, UniProt P00742)", "test": "enzyme activity, inhibitor", "quantity": "IC50", "result": "> 33 µM"}
{"SMILES": "C[C@H](N)Cn1ncc2ccc3c(c21)CCCO3", "target": "ADRB2", "test": "cell-free assay, radioligand", "quantity": "Ki", "result": "0.48 µM"}
{"SMILES": "NCC(O)c1cc(O)c(O)cc1F (stereo not shown)", "target": "ADRB2", "test": "ligand displacement, radioligand", "setting": "cell membranes", "quantity": "Ki", "result": "1160 µM"}
{"SMILES": "CC[C@H](C)[C@H](NC(=O)[C@H](CC(C)C)NC(=O)[C@H](CO)NC(=O)[C@H](CC(=O)O)NC(=O)[C@H](CCCCN)NC(=O)[C@H](CCCCN)NC(=O)CNC(=O)[C@H](Cc1c[nH]cn1)NC(=O)[C@@H](N)CCC(N)=O)C(=O)N[C@H](C(=O)N[C@@H](CC(=O)O)C(=O)N[C@@H](Cc1c[nH]cn1)C(=O)N[C@@H](Cc1ccccc1)C(=O)N[C@@H](CCSC)C(=O)N[C@@H](CCCNC(=N)N)C(=O)N[C@@H](CC(C)C)C(=O)N1CCC[C@H]1C(=O)N[C@@H](CCCCN)C(=O)N[C@@H](C)C(=O)O)[C@@H](C)O", "target": "PCNA", "test": "binding, ITC", "setting": "pH 7.4", "quantity": "Kd", "result": "4.55 µM"}
{"SMILES": "C#CCOc1ccc(S(=O)(=O)CC2CS2)cc1 (racemic)", "target": "MMP2", "test": "enzyme activity, inhibitor, fluorescence", "quantity": "IC50", "result": "7 µM"}
{"SMILES": "CC[C@H](C)[C@H](NC(=O)[C@H](CCCCN)NC(=O)[C@H](CO)NC(=O)[C@H](CC(=O)O)NC(=O)[C@H](CCCCN)NC(=O)[C@H](CCCCN)NC(=O)CNC(=O)[C@H](Cc1c[nH]cn1)NC(=O)[C@@H](N)CCC(N)=O)C(=O)N[C@@H](C)C(=O)N[C@@H](CC(=O)O)C(=O)N[C@@H](Cc1c[nH]cn1)C(=O)N[C@@H](Cc1ccccc1)C(=O)N[C@@H](CCSC)C(=O)N[C@@H](CCCNC(=N)N)C(=O)N[C@@H](CC(C)C)C(=O)N1CCC[C@H]1C(=O)N[C@@H](CCCCN)C(=O)N[C@@H](C)C(=O)O", "target": "PCNA", "test": "binding, ITC", "setting": "pH 7.4", "quantity": "Kd", "result": "55.5 µM"}
{"SMILES": "CCOC(=O)C(CC)(CCCSCCOCCOCCOCCOCCNC(=O)OC(C)(C)C)NC(=O)c1ccc(C2CC2)c(Cc2ccc(F)cc2)n1 (stereo not shown)", "target": "Cannabinoid receptor 2 (CNR2, Homo sapiens, UniProt P34972)", "test": "cAMP, agonist", "quantity": "EC50", "result": "0.013 µM"}
{"SMILES": "CC(C)C[C@H](NC(=O)[C@H](CCC(N)=O)NC(=O)[C@H](CC(C)C)NC(=O)[C@H](CO)NC(=O)[C@H](CO)NC(=O)[C@@H]1CCCN1C(=O)[C@H](Cc1c[nH]c2ccccc12)NC(=O)[C@H](CCC(N)=O)NC(=O)[C@H](Cc1c[nH]c2ccccc12)NC(=O)[C@H](Cc1c[nH]c2ccccc12)NC(=O)[C@@H](N)Cc1c[nH]cn1)C(=O)N[C@@H](CCCNC(=N)N)C(=O)NCC(=O)NCC(=O)NCC(=O)N[C@@H](CO)C(=O)O", "target": "MMP2", "test": "enzyme activity, inhibitor, fluorescence", "quantity": "IC50", "result": "0.078 µM"}
{"SMILES": "COc1ccc(-c2cc(C(=O)N[C@H](C(=O)O)C3CCCCC3)nn2-c2ccnc3cc(Cl)ccc23)c(OC)c1", "target": "Ntsr1", "test": "calcium signal, antagonist, fluorescence", "quantity": "Kb", "result": "> 10 µM"}
{"SMILES": "O=C(N[C@H]1COC(=O)[C@@H](NC(=O)c2cccc(O)c2[O-])COC(=O)[C@@H](NC(=O)c2cccc(O)c2[O-])COC1=O)c1cccc(O)c1[O-].[Fe+3]", "target": "Neutrophil gelatinase-associated lipocalin (LCN2, Homo sapiens, UniProt P80188, C107S)", "test": "binding, fluorescence", "setting": "pH 5.5", "quantity": "Kd", "result": "0.00015 µM"}
{"SMILES": "CC(C)(C)[C@H](NC(=O)[C@H](CCCNC(=N)N)NC(=O)Cc1ccc(CNC(=N)N)cc1)C(=O)N[C@@H](CCONC(=N)N)C(=O)NCc1ccc(C(=N)N)cc1", "target": "F10 trypsin-like site", "test": "enzyme activity, inhibitor", "setting": "pH 8", "quantity": "Ki", "result": "15 µM"}
{"SMILES": "CC[C@H](C)[C@H](NC(=O)[C@H](C)NC(=O)[C@H](CO)NC(=O)[C@H](CC(=O)O)NC(=O)[C@H](CCCCN)NC(=O)[C@H](CCCCN)NC(=O)CNC(=O)[C@H](Cc1c[nH]cn1)NC(=O)[C@@H](N)CCC(N)=O)C(=O)N[C@H](C(=O)N[C@@H](CC(=O)O)C(=O)N[C@@H](Cc1c[nH]cn1)C(=O)N[C@@H](Cc1ccccc1)C(=O)N[C@@H](CCSC)C(=O)N[C@@H](CCCNC(=N)N)C(=O)N[C@@H](CC(C)C)C(=O)N1CCC[C@H]1C(=O)N[C@@H](CCCCN)C(=O)N[C@@H](C)C(=O)O)[C@@H](C)O", "target": "PCNA", "test": "binding, ITC", "setting": "pH 7.4", "quantity": "Kd", "result": "24.9 µM"}
{"SMILES": "FC(F)(F)c1ccc2c(c1)[C@@H]1CNC[C@H]2C1", "target": "Neuronal acetylcholine receptor subunit alpha-7 (CHRNA7, Homo sapiens, UniProt P36544)", "test": "cell-free assay", "quantity": "Ki", "result": "> 0.3 µM"}
{"SMILES": "CC[C@H](C)[C@H](NC(=O)[C@H](CCCCN)NC(=O)[C@H](CO)NC(=O)[C@H](CC(=O)O)NC(=O)[C@H](CCCCN)NC(=O)[C@H](CCCCN)NC(=O)CNC(=O)[C@H](Cc1c[nH]cn1)NC(=O)[C@@H](N)CCC(N)=O)C(=O)N[C@H](C(=O)N[C@@H](CC(=O)O)C(=O)N[C@@H](C)C(=O)N[C@@H](Cc1ccccc1)C(=O)N[C@@H](CCSC)C(=O)N[C@@H](CCCNC(=N)N)C(=O)N[C@@H](CC(C)C)C(=O)N1CCC[C@H]1C(=O)N[C@@H](CCCCN)C(=O)N[C@@H](C)C(=O)O)[C@@H](C)O", "target": "PCNA", "test": "binding, ITC", "setting": "pH 7.4", "quantity": "Kd", "result": "126 µM"}
{"SMILES": "c1ccc2c(c1)ccc1ccc3ccccc3c12", "target": "Cytochrome P450 1B1 (CYP1B1, Homo sapiens, UniProt Q16678)", "test": "binding, absorbance", "setting": "pH 7.4", "quantity": "Kd", "result": "2.5 µM"}
